Holding throughout (format): binding, Balb/c mice
One test concerns 1-D6. Description: icELISA with mAb 1-D6. The conditions noted are these: for IC50: mAb 1-D6, specific evaluation (Table 1, Fig. 3C); for CR: mAb 1-D6, CR%=IC50 6-GG/IC50 test compound x100%. The gist of the method: (§1)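 Ascites-derived mAbs (caprylic acid–ammonium sulfate purified) from female Balb/c mice immunized with hapten–BSA. Plates coated with hapten–OVA in carbonate buffer (0.5 mol L−1, pH 9.6), blocked with 5% skim milk, washed with PBST, and detected with goat anti-mouse IgG-HRP; reaction stopped with 2 mol L−1 H2SO4. Analyte stocks (1 mg/mL, 70% methanol) were diluted in 10% methanol-PBS. IC50 values were fitted, and cross-reactivity was calculated for capsaicinoids, gingerol derivatives and eight other compounds.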

Another test deals with 1-F12. Description: icELISA with mAb 1-F12. The settings on record: for CR: mAb 1-F12, CR%=IC50 6-GG/IC50 test compound x100%; for IC50: mAb 1-F12, specific evaluation (Table 1, Fig. 3B). The gist of the method: as §1
In a further test the test system is 1-G12. Nature of the test: icELISA with mAb 1-G12. The conditions noted are these: for CR: mAb 1-G12, CR%=IC50 6-GG/IC50 test compound x100%; for IC50: mAb 1-G12, specific evaluation (Table 1, Fig. 3D). The gist of the method: as §1

Experimental findings from article PMC10957407 (Food Chemistry: X, 2024) are described below.

Converted amounts (≈) assume the structure as drawn.

One may read the IC50 as the concentration that gives 50% inhibition. Read a low IC50 as inhibition by little substance. Consider `COc1cc(/C=C/C(=O)O)ccc1O` [Ferulic acid], for which the IC50 in the test on 1-D6 amounted to 1.92736 µg/mL (≈ 9.93 µM). Moreover, the CR in the test with 1-D6 was 3.07%; in the test on 1-F12 it was <12.66%; in the test on 1-G12 it was <14.01%.

On to `COc1ccc(/C=C/C(=O)O)cc1O` [IsoFerulic acid], for which the values for the concentration for half-maximal inhibition (IC50) in the test on 1-D6, in the test on 1-F12 and with 1-G12 were 2.12807 µg/mL (≈ 11 µM), >4 µg/mL and >4 µg/mL, respectively. Besides, the CR is reported as 2.78% in the test with 1-D6, <12.66% in the test with 1-F12 and <14.01% in the test on 1-G12.

Take `COc1cc(/C=C/C(=O)O)ccc1O` [Trans-Ferulic acid]: the 50% inhibitory concentration (IC50) with 1-D6, in the test on 1-F12 and in the test with 1-G12 was >4 µg/mL in each case. The results for the CR with 1-D6, in the test with 1-F12 and in the test on 1-G12 were <1.48%, <12.66% and <14.01%, respectively.

As for `COc1cc(C(=O)O)ccc1O` [Vanillic acid], the IC50 with 1-D6 is 1.7172 µg/mL (≈ 10.2 µM); with 1-F12 it was >4 µg/mL; in the test with 1-G12, >4 µg/mL. The CR with 1-D6 is given as 3.45%; with 1-F12, <12.66%; in the test on 1-G12 it was <14.01%.

As for `COc1cc(C=O)ccc1O` [Vanillin], the IC50 with 1-D6 is 1.98161 µg/mL (≈ 13 µM); with 1-F12 it was >4 µg/mL; in the test with 1-G12 it was >4 µg/mL. Moreover, the results for the CR in the test with 1-D6, in the test on 1-F12 and with 1-G12 were 2.99%, <12.66% and <14.01%, respectively.
